Measurements published in PMC2677731 (Molecular cell, 2009).
Entries after “also recorded” stand apart in the source; their conditions may differ.

How the values were obtained:
[1] = tested on: human genome (ENCODE array); assay: ChIP-chip, ENCODE tiled arrays; type: cell-based; settings: doxorubicin treatment
How it was run: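 ChIP DNA from human cells expressing wild-type or ΔPHD2 JADE1L, with or without doxorubicin, was amplified, labelled and hybridised to […] human ENCODE tiled arrays. Analysis followed the array maker's standard protocol. Significant binding peaks were counted by position on the gene body, or by distance from TSS/TES when outside coding regions.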

native chromatin = assay: Chromatin pull-down, yeast wild type native chromatin; type: binding; settings: H3-tail dependent, western blot
How it was run: (§1)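 Immunopurified JADE1L or JADE1S complexes from co-transfected cells, normalised by gel, were incubated with purified native chromatin. Chromatin came from yeast (wild type or set1, lacking H3K4me) or from human cells.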

[2] = tested on: native wild type chromatin; assay: HAT assay on wild type yeast native chromatin; type: biochemical; settings: chromatin 500 ng, fluorography
How it was run: (§2)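 For acetyltransferase reactions, wild-type or mutant JADE1 complexes were immunopurified from co-transfected cells. They were incubated with 500 ng of native chromatin purified from yeast cells. Assays otherwise followed an earlier published protocol.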

set1 chromatin = assay: HAT assay on set1; type: biochemical, yeast; settings: chromatin 500 ng, lacking H3K4me
How it was run: as §2

human native chromatin = assay: Chromatin pull-down, human native chromatin; type: binding
How it was run: as §1

endogenous chromatin = assay: In vivo association with endogenous chromatin; type: cell-based
How it was run: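 Tagged JADE1L or JADE1S complexes, wild-type or mutant, were immunopurified from co-transfected human cells. Co-purifying endogenous core histones and complex subunits were resolved by gel staining. Western blots with specific antibodies, including for H3K36me3, followed.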

Row | Molecule | JADE1L binding at menin gene [1] | binding to yeast native chromatin (native chromatin) | HAT activity on wild type yeast chromatin [2] | HAT activity on set1 yeast chromatin (set1 chromatin) | binding to H3K36me3-containing human chromatin in vitro (human native chromatin) | co-purification of core histones (endogenous chromatin; immunopurified complexes, gel staining) | level of H3K36me3-containing chromatin bound in vivo (endogenous chromatin; western blot, relative to JADE1L)
1 | COc1cccc2c1C(=O)c1c(O)c3c(c(O)c1C2=O)C[C@@](O)(C(=O)CO)C[C@@H]3O[C@H]1C[C@H](N)[C@H](O)[C@H](C)O1 [doxorubicin] | seems to be induced | – | – | – | – | – | –
2 | JADE1S: natural smaller 509 amino acid-protein produced by an abundant mRNA splice variant; dimeric complex with HBO1 (protein) MKRGRLPSSSEDSDDNGSLSTTWSQNSRSQHRRSSCSRHEDRKPSEVFRTDLITAMKLHDSYQLNPDEYYVLADPWRQEWEKGVQVPVSPGTIPQPVARVVSEEKSLMFIRPKKYIVSSGSEPPELGYVDIRTLADSVCRYDLNDMDAAWLELTNEEFKEMGMPELDEYTMERVLEEFEQRCYDNMNHAIETEEGLGIEYDEDVVCDVCQSPDGEDGNEMVFCDKCNICVHQACYGILKVPEGSWLCRTCALGVQPKCLLCPKKGGAMKPTRSGTKWVHVSCALWIPEVSIGSPEKMEPITKVSHIPSSRWALVCSLCNEKFGASIQCSVKNCRTAFHVTCAFDRGLEMKTILAENDEVKFKSYCPKHSSHRKPEESLGKGAAQENGAPECSPRNPLEPFASLEQNREEAHRVSVRKQKLQQLEDEFYTFVNLLDVARALRLPEEVVDFLYQYWKLKRKVNFNKPLITPKKDEEDNLAKREQDVLFRRLQLFTHLRQDLERVMIDTDTL | – | efficiently pulled down yeast chromatin | much less active than the JADE1L complex | highly active; also recorded: equivalent acetyltransferase activity | can bind H3K36me3-containing chromatin in vitro | a full set of core histones co-purified | much higher; also recorded: significantly more H3K36me3 signal
